# Bioassay records from PubChem.
# The sample as a whole holds a higher share of hits than the screen did.
# DYRK1A inh – Dyrk1A (rat) kinase inhibition; inhibition, % at 12.5 µM; 0.43% of 310,000 active; ADP-Glo luminescence, NFATc1 peptide; in the data active = inhibition above about 50%;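 also: plate controls were vehicle with enzyme for no effect and no enzyme for full effect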
# GSK3A inh – human GSK-3 alpha kinase inhibition; P49840; ADP-Glo luminescence, 60 min; inhibition, % at 10 µM; 0.1% of 320,000 active;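 active = more than half of replicates show inhibition above 20%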;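 also: GST-tagged GSK-3 alpha with peptide substrate and 25 µM ATP; 0% = DMSO neutral wells and 100% = GW8510 positive control wells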
# Target sequence (P49840 whole entry, looked up): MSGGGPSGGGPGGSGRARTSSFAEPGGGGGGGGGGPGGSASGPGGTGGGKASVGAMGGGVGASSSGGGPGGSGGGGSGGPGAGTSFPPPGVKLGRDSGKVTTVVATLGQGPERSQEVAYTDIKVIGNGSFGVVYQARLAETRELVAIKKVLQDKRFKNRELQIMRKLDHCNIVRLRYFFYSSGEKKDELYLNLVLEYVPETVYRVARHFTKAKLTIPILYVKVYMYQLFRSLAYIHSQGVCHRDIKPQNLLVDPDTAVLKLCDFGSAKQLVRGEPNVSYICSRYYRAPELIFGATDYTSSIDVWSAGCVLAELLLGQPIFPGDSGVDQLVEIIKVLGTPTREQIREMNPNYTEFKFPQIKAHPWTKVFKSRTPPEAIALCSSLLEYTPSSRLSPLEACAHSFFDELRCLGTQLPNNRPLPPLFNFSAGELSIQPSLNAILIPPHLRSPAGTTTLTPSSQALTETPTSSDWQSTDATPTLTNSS
# CDK5 inh – CDK5/p35 (human) kinase inhibition. Recombinant CDK5/p35, ADP-Glo luminescence, 60 min. inhibition, % at 10 µM. 0.01% of 330,000 active. AID 488839;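 active = highest replicate inhibition of at least 50% and at least 75% of replicates reaching 50%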;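 also: plate controls were DMSO neutral control for no effect and GW8510 at 10 µM for full effect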
# GSK3B inh – inhibitors of human GSK3beta kinase; P49841; GST-GSK3beta kinase, ADP-Glo luminescence, 60 min; hits give low values; activity score (negative = inhibition), % at 10 µM; 0.038% of 300,000 active; AID 2097;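 active = more than half of replicate wells score below -50%, meaning over 50% inhibition versus plate controls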;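 also: 0% = median DMSO wells and -100% = median GW8510 positive control wells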
#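 test system = GST-tagged human GSK3beta kinase, cell-free | reagent = 25 µM ATP with peptide substrate | dosing = one dose of 10 µM per compound | schedule = 60 min reaction, RT | detection = luminescent ADP-Glo measurement of ADP formed | control set = DMSO neutral wells and GW8510 at 20 µM as positive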
# STK33 kinase inh – human STK33 kinase inhibition | inhibition, % at 10 µM | purified STK33, MBP phosphorylation, ADP-Glo luminescence | Q9BYT3 | 0.073% of 320,000 active;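 active = inhibition at or above 25%, using the most active replicate where run in duplicate; inactive = inhibition below 25%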
# ADP-Glo artifact – counter-screen for Dyrk1A inhibitors: ADP-Glo luciferase artifacts | shares compounds with DYRK1A inh | ADP-Glo luciferase artifact assay, no Dyrk1A, luminescence | AC50, µM (titrated, usually from 12 µM), for the others: top-dose activity change, negative = inhibition | 1,300 tested, under 10 active;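 active = fitted half-maximal dose AC50 no more than ten times the top valid tested dose, with luminescence dropping as dose rises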
# An asterisk follows results filed as active; nt = no result given.
SMILES,DYRK1A inh,GSK3A inh,CDK5 inh,GSK3B inh,STK33 kinase inh,ADP-Glo artifact
COc1ccc(Nc2ncnc3nc[nH]c23)cc1OC,50*,19,3,-1,10,7%
COc1ccc2c(c1)C(=NNc1ccc(C(=O)O)cc1)c1cc(OC)ccc1-2,83*,2,2,2,-3,10%
COc1ccc(-c2nn(-c3ccccc3)cc2CO)cc1,62*,-1,2,-1,1,13%
CCOc1cc(N2CCOCC2)c(OCC)cc1NC(=O)C(NC(=O)c1c(F)cccc1F)C(C)C (stereo not drawn),1,nt,1,nt,nt,nt
CCC(=O)N1CCN(c2ccnc3cc(Cl)ccc23)CC1,55*,5,1,-7,4,8%
CC[N+](C)(C)CC/C=C1/c2ccccc2Sc2ccc(Cl)cc21,nt,0,nt,-5,-1,nt
Fc1ccccc1/C=N/Nc1ncnc2nc[nH]c12,55*,65*,39,-36,8,5%
O=C1c2ccccc2S(=O)(=O)N1Cc1nnc(-c2ccccc2Br)o1,59*,nt,0,0,nt,9%
C=CC(=O)Nc1cccc(N(C)c2ccnc(Nc3ccc(N4CCN(C)CC4)cc3)n2)c1,14,nt,6,nt,nt,nt
CCOc1ccc(-c2cc(CCCC(=O)N3CCN(c4ccc(OC)cc4)CC3)no2)cc1,5,-1,2,5,-1,nt
O=C(Nc1ccc(F)cc1F)c1csc(-c2cccs2)n1,nt,2,1,0,-1,nt
O=[N+]([O-])c1ccc(-c2nc3ccc([N+](=O)[O-])cc3[nH]2)cc1,29,0,-1,2,0,nt
COc1ccc(-c2nc(N)ncc2-c2ccccc2OC)c(O)c1,51*,12,-3,1,4,7%
COc1cc(N2CN=c3s/c(=C\c4ccccn4)c(=O)n3C2)cc(OC)c1OC,53*,2,0,-3,1,5%
COc1cc(/C=C/C(=O)O)cc(S(=O)(=O)N(CC(C)C)CC(C)C)c1OC,-1,-2,1,5,1,nt
CN(C)CCCN(C(=O)c1cccc(N2C(=O)CCC2=O)c1)c1nc2cc3c(cc2s1)OCO3,2,-1,0,-1,-1,nt
O=C1CCCC2=C1Sc1ccc(Cl)cc1N2,54*,8,-1,-5,-1,9%
CN1CCc2c(sc3nc(NN)n(-c4ccc(Cl)cc4)c(=O)c23)C1,63*,2,3,0,1,6%
Oc1ccc(-c2nc3ncccn3c2Nc2ccc3c(c2)OCO3)cc1,60*,53*,2,-1,2,8%
CCCCC(CC)CO (stereo not drawn),-6,nt,-1,nt,nt,nt
COc1cc(-c2nc3ccccc3s2)ccc1O,77*,0,2,0,4,8%
O=C(Nc1ccc(F)cc1F)c1csc(-c2ccncc2)n1,52*,2,-3,-3,1,7%
COc1ccc(O)c(-c2cc(-c3ccccc3Cl)[nH]n2)c1,53*,-1,2,-2,-3,8%
CCC(Oc1ccccc1)C(=O)Nc1ncc([N+](=O)[O-])s1 (stereo not drawn),1,-4,0,3,0,nt
O=C(O)C1OC(Oc2c(-c3ccc(O)c(O)c3)oc3cc(O)cc(O)c3c2=O)C(O)C(O)C1O (stereo not drawn),nt,6,nt,0,1,nt
SMILES,DYRK1A inh,GSK3A inh,CDK5 inh,GSK3B inh,STK33 kinase inh,ADP-Glo artifact
O=C(CCn1c(=S)[nH]c2ccccc2c1=O)NCCc1ccc(Cl)cc1,-7,2,0,2,0,nt
c1ccc(-c2csc3nnc(SCc4ccc5c(c4)OCO5)n23)cc1,58*,9,5,-4,3,7%
Oc1ccc(Nc2nc(-c3ccccc3)nc3ccccc23)cc1,86*,-1,0,0,2,8%
Oc1ccc(-c2csc(NCc3ccco3)n2)cc1,52*,5,0,-1,1,6%
COc1ccccc1NC(=S)N/N=C/c1cccc(C)c1,-1,-3,1,7,-1,nt
Nc1ncnc2c1ncn2[C@@H]1O[C@H](CNC(=O)[C@@H]2CCC(=O)N2)[C@@H](O)[C@H]1O,nt,nt,1,nt,nt,nt
O=C(CSc1nc(-c2cccs2)cc(C(F)(F)F)n1)NCCCn1ccnc1,-7,1,0,0,-1,nt
CN(C)C=NC1=NN(c2cccc(C(F)(F)F)c2)CC1,5,nt,0,-1,-1,nt
